Measurements reported in publication PMC4681656 (Organic & biomolecular chemistry, 2016).
Entries after “also recorded” stand apart in the source; their conditions may differ.

Legend:
[1] = tested on: Par-4 secretion from mouse fibroblasts; assay type: cell-based; settings: for fold induction at 0.5 µM: Mus musculus, Fibroblast, 24 h, read-out: Ratio of Par-4 Secretion by Arylquin Relative to Vehicle
How it was run: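 Cells exposed to test compound for 24 h. Conditioned medium and lysates were analysed by quantitative Western blot for Par-4 and Col1A1, with Col1A1 used to normalise secreted Par-4. Experiments were run in triplicate; data are mean ± standard deviation of at least three experiments, with Student t test.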

[2] = target: hERG potassium channel (Homo sapiens, UniProt Q12809); test: [3H]-dofetilide binding assay with hERG-HEK293 cell membranes
Chain of hERG potassium channel (Q12809 whole entry, the tested form may be a part): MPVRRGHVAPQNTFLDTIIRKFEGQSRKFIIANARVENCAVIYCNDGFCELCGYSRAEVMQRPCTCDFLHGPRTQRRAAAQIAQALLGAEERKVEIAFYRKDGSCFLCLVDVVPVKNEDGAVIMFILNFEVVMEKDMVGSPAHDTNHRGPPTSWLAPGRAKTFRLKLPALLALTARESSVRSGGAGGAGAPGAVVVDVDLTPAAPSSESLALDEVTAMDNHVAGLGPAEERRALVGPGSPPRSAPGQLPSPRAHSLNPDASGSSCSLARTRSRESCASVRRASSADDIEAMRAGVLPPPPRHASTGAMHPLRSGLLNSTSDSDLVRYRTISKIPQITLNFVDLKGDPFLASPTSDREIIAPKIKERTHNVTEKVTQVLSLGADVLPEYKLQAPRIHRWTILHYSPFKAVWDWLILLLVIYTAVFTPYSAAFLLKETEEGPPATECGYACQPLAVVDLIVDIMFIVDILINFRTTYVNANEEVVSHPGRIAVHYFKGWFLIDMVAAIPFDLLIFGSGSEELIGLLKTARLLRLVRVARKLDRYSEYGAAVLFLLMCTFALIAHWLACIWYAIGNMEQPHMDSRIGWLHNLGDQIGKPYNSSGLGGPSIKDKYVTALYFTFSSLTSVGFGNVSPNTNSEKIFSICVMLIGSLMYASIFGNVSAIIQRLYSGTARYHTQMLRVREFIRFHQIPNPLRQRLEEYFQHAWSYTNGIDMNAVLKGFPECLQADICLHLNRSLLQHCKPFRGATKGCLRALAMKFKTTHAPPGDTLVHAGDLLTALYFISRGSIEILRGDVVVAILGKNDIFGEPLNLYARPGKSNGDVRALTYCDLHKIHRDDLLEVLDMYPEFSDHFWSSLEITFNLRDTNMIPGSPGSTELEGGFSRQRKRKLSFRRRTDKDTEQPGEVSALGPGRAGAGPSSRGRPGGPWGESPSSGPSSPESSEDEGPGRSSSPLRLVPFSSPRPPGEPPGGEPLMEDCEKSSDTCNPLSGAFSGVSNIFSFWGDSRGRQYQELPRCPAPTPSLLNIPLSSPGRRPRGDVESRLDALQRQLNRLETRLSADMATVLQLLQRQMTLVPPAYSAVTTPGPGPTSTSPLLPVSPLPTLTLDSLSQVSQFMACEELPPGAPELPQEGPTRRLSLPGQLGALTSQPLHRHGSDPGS

[3] = target: vimentin rod domain (residues 99-411) (Homo sapiens, UniProt P08670); test: Vimentin-arylquin binding assay by intrinsic arylquin fluorescence; settings: fluorescence titration
Chain of vimentin rod domain (residues 99-411) (P08670 99-411): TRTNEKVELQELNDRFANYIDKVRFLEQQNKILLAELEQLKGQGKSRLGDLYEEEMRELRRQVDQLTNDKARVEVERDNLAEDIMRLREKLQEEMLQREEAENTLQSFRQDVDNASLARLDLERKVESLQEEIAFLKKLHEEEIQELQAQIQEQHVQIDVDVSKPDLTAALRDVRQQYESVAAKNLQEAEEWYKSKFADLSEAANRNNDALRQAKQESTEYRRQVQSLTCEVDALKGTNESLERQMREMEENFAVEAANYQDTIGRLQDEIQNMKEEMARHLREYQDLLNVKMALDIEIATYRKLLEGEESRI

SMILES	fold induction at 0.5 µM [1]	IC50 [2]	Par-4 secretion activity (in words) [1]	further results
CN(C)c1ccc2cc(-c3ccccc3F)c(=S)[nH]c2c1 [compound 7, 7-(N,N-Dimethylamino)-3-(2-fluorophenyl)quinoline-2(1H)-thione]	1.7	> 100 µM		
COc1ccccc1-c1cc2ccc(N(C)C)cc2nc1N [1r, 3-(2-Methoxyphenyl)-N^7,N^7-dimethylquinoline-2,7-diamine]	1.7			
CN1CCN(c2nc3cc(N(C)C)ccc3cc2-c2ccccc2F)CC1 [compound 11, 3-(2-Fluorophenyl)-N,N-dimethyl-2-(4-methylpiperazin-1-yl)quinolin-7-amine]			high levels of Par-4 secretion	
Nc1nc2ccc(Cl)cc2cc1-c1ccccc1F [compound 16, 6-Chloro-3-(2-fluorophenyl)quinolin-2-amine]			equipotent to 1a	
CN(C)c1ccc2cc(-c3ccccc3F)c(=O)[nH]c2c1 [compound 2, 7-(N,N-Dimethylamino)-3-(2-fluorophenyl)quinolin-2(1H)-one]	1.1	> 100 µM		
CN(C)c1ccc2cc(-c3ccccc3F)c(N)nc2c1 [1a, 3-(2-Fluorophenyl)-N^7,N^7-dimethylquinoline-2,7-diamine]				Stoichiometry at saturation [3]: 3-4 molecules per monomer of the rod domain
Nc1nc2ccccc2cc1-c1ccccc1F [compound 12, 3-(2-Fluorophenyl)quinolin-2-amine]	2.8	14.6 ± 5.82 µM	high levels of Par-4 secretion	
CN(C)c1ccc2cc(-c3c(F)cccc3Cl)c(N)nc2c1 [1n, 3-(2-Chloro-6-fluorophenyl)-N^7,N^7-dimethylquinoline-2,7-diamine]	2.4			
Nc1nc2cccc(F)c2cc1-c1ccccc1F [compound 13, 5-Fluoro-3-(2-fluorophenyl)quinolin-2-amine]			equipotent to 1a	
CN(C)c1ccc2cc(-c3ccccc3F)c(N3CCOCC3)nc2c1 [compound 10, 3-(2-Fluorophenyl)-N,N-dimethyl-2-morpholinoquinolin-7-amine]	1.8	23.3 ± 3.05 µM		
Nc1nc2cc(Cl)ccc2cc1-c1ccccc1F [compound 17, 7-Chloro-3-(2-fluorophenyl)quinolin-2-amine]			did not induce Par-4 secretion	Binding to vimentin rod domain (in words) ([3]; arylquin at 1 μM): did not bind the vimentin rod domain to a measurable extent; also recorded: fluorescence signal did not change in the titration
CN(C)c1ccc2cc3c(nc(N)c4ccccc43)nc2c1 [compound 5, N^9,N^9-Dimethyldibenzo[b,f][1,8]naphthyridine-5,9-diamine]			inactive	
CN(C)c1ccc2cc(-c3ccc(F)cc3)c(N)nc2c1 [1f, 3-(4-Fluorophenyl)-N^7,N^7-dimethylquinoline-2,7-diamine]		30.2 ± 10.3 µM		
CN(C)c1ccc2cc(-c3cccc(F)c3)c(N)nc2c1 [1d, 3-(3-Fluorophenyl)-N^7,N^7-dimethylquinoline-2,7-diamine]		1.59 ± 0.39 µM		
CN(C)c1ccc2cc(-c3c(Cl)cccc3Cl)c(N)nc2c1 [1o, 3-(2,6-Dichlorophenyl)-N^7,N^7-dimethylquinoline-2,7-diamine]	2.4			
CN(C)c1ccc2cc3c(nc2c1)[nH]c(=O)c1ccccc13 [compound 6, 9-(N,N-Dimethylamino)dibenzo[b,f][1,8]naphthyridin-5(6H)-one]			inactive	
